In ChEMBL document CHEMBL4665627 (Eur J Med Chem, 2019):
Values after ≈ are worked out from the molar mass of the structure shown. Active and inactive are the calls of the source. The rule behind the calls is not given here.

Columns and labels:
Escherichia coli [1] = experiment: Antibacterial activity against Escherichia coli ATCC 25922 assessed as inhibition of bacterial growth after 24 hrs by CLSI protocol based two fold serial dilution method; type: functional
Summary of the method: (§1)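 Two-fold serial broth dilution in 96-well plates following CLSI; MIC (mM) taken as the lowest concentration giving complete growth inhibition; MIC values from three independent experiments.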

[2] = Inhibition of Saccharomyces cerevisiae CGMCC 2.145 chitin synthase using GlcNAc and UDP-GlcNAc as substrate incubated for 60 mins by microplate reader analysis
Summary of the method: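 Chitin synthase IC50 determined from concentration–inhibition curves.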

Aspergillus fumigatus = experiment: Antifungal activity against Aspergillus fumigatus assessed as inhibition of fungal growth after 24 hrs by CLSI protocol based two fold serial dilution method; type: functional; summary of the method: as §1
Enterococcus faecalis = experiment: Antibacterial activity against Enterococcus faecalis assessed as inhibition of bacterial growth after 24 hrs by CLSI protocol based two fold serial dilution method; type: functional; summary of the method: as §1
Candida parapsilosis = experiment: Antifungal activity against Candida parapsilosis ATCC 22019 assessed as inhibition of fungal growth after 24 hrs by CLSI protocol based two fold serial dilution method; type: functional; settings: Lodderomyces parapsilosis; summary of the method: as §1
Staphylococcus aureus [3] = experiment: Antibacterial activity against methicillin-resistant Staphylococcus aureus N315 assessed as inhibition of bacterial growth after 24 hrs by CLSI protocol based two fold serial dilution method; type: functional
Candida albicans [4] = experiment: Antifungal activity against Candida albicans ATCC 90023 assessed as inhibition of fungal growth after 24 hrs by CLSI protocol based two fold serial dilution method; type: functional; summary of the method: as §1
Staphylococcus aureus [5] = experiment: Antibacterial activity against Staphylococcus aureus ATCC 25923 assessed as inhibition of bacterial growth after 24 hrs by CLSI protocol based two fold serial dilution method; type: functional; summary of the method: as §1
Saccharomyces cerevisiae = experiment: Inhibition of Saccharomyces cerevisiae CGMCC 2.145 chitin synthase at 300 ug/ml using GlcNAc and UDP-GlcNAc as substrate incubated for 60 mins by microplate reader analysis relative to control; settings: dose 300.0 µg/ml
Summary of the method: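 Chitin synthase inhibition ratio measured at 300 µg/mL test compound, relative to untreated control.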

Acinetobacter baumannii = experiment: Antibacterial activity against Acinetobacter baumannii assessed as inhibition of bacterial growth after 24 hrs by CLSI protocol based two fold serial dilution method; type: functional; summary of the method: as §1
Staphylococcus aureus [6] = experiment: Antibacterial activity against Staphylococcus aureus assessed as inhibition of bacterial growth after 24 hrs by CLSI protocol based two fold serial dilution method; type: functional; summary of the method: as §1
Pseudomonas aeruginosa [7] = experiment: Antibacterial activity against Pseudomonas aeruginosa ATCC 27853 assessed as inhibition of bacterial growth after 24 hrs by CLSI protocol based two fold serial dilution method; type: functional; summary of the method: as §1
Staphylococcus aureus [8] = experiment: Antibacterial activity against Staphylococcus aureus ATCC 29213 assessed as inhibition of bacterial growth after 24 hrs by CLSI protocol based two fold serial dilution method; type: functional
Pseudomonas aeruginosa [9] = experiment: Antibacterial activity against Pseudomonas aeruginosa assessed as inhibition of bacterial growth after 24 hrs by CLSI protocol based two fold serial dilution method; type: functional; summary of the method: as §1
Klebsiella pneumoniae [10] = experiment: Antibacterial activity against Klebsiella pneumoniae assessed as inhibition of bacterial growth after 24 hrs by CLSI protocol based two fold serial dilution method; type: functional; summary of the method: as §1
Candida tropicalis = experiment: Antifungal activity against Candida tropicalis assessed as inhibition of fungal growth after 24 hrs by CLSI protocol based two fold serial dilution method; type: functional; summary of the method: as §1
Escherichia coli [11] = experiment: Antibacterial activity against Escherichia coli assessed as inhibition of bacterial growth after 24 hrs by CLSI protocol based two fold serial dilution method; type: functional; summary of the method: as §1
Candida albicans [12] = experiment: Antifungal activity against Candida albicans assessed as inhibition of fungal growth after 24 hrs by CLSI protocol based two fold serial dilution method; type: functional; summary of the method: as §1
DNA [13] = experiment: Binding affinity to Klebsiella pneumoniae DNA assessed as intercalating activity by measuring intrinsic binding constant by UV-Vis spectroscopy; type: nucleic-acid assay
Summary of the method: (§2)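 DNA isolated from K. pneumoniae held at fixed concentration while test compound is added in stepwise, proportional increments; UV-vis absorption spectra recorded, following the 260 nm DNA band.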

DNA [14] = experiment: Binding affinity to Klebsiella pneumoniae DNA assessed as increase in absorption peak of DNA by UV-Vis spectroscopy; type: nucleic-acid assay; summary of the method: as §2
DNA [15] = experiment: Competitive binding affinity to Klebsiella pneumoniae DNA assessed as increase in DNA-NR probe absorption intensity at wavelength of 460 nm by UV spectroscopy; type: nucleic-acid assay
Summary of the method: (§3)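 Competitive binding with neutral red as spectral probe on K. pneumoniae DNA, monitored by UV-vis absorption spectroscopy.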

Staphylococcus aureus [16] = experiment: Additive antibacterial activity against Staphylococcus aureus assessed as fractional inhibitory concentration index in presence of cefathiamidine by CLSI protocol based two fold serial dilution method; type: functional
DNA [17] = experiment: Binding affinity to Klebsiella pneumoniae DNA assessed as cleavage of DNA at 50 uM and pH 7.4 and 37 °C incubated for 6 hrs by gel electrophoresis analysis
Klebsiella pneumoniae [18] = experiment: Antibacterial activity against Klebsiella pneumoniae measured every 24 hrs after 10 passages by serial dilution method; type: functional, organism-based
Escherichia coli [19] = experiment: Synergistic antibacterial activity against Escherichia coli assessed as fractional inhibitory concentration index in presence of cefathiamidine by CLSI protocol based two fold serial dilution method; type: functional
DNA [20] = experiment: Binding affinity to Klebsiella pneumoniae DNA assessed as hyperchromic shift by UV-Vis spectroscopy; type: nucleic-acid assay; summary of the method: as §2
Klebsiella pneumoniae [21] = experiment: Bactericidal activity against Klebsiella pneumoniae assessed as log reduction in viable bacteria at 4 times MIC incubated for 1 hr followed by plating on agar plate and measured after 24 hrs by time kill assay; type: functional
Summary of the method: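 Time-kill kinetics for K. pneumoniae at 4 × MIC.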

Klebsiella pneumoniae [22] = experiment: Induction of membrane permeabilization in Klebsiella pneumoniae at 12 times MIC measured after 1 hr by propidium iodide staining based fluorescence assay; type: functional, organism-based
[23] = Cytotoxicity against mouse RAW264.7 cells assessed as cell viability at 128 ug/ml after 72 hrs by MTT assay relative to control; type: cell-based; settings: at 128 µg/mL, read-out: Activity
Summary of the method: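 RAW 264.7 mouse macrophage cells exposed to test compound; viability by colorimetric MTT proliferation assay; standard deviation from three independent experiments.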

Staphylococcus aureus [24] = experiment: Antibacterial activity against Staphylococcus aureus assessed as bacterial growth inhibition in presence of cefathiamidine by CLSI protocol based two fold serial dilution method; type: functional; summary of the method: as §1
Klebsiella pneumoniae [25] = experiment: Potentiation of cefathiamidine-induced antibacterial activity against Klebsiella pneumoniae assessed as fold reduction in cefathiamidine MIC by CLSI protocol based two fold serial dilution method; type: functional
Staphylococcus aureus [26] = experiment: Synergistic antibacterial activity against methicillin-resistant Staphylococcus aureus assessed as fractional inhibitory concentration index in presence of cefathiamidine by CLSI protocol based two fold serial dilution method; type: functional
Summary of the method: (§4)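 Checkerboard-type pairing, with each agent tested alone and combined by CLSI two-fold serial dilution. MICs are from three independent experiments. FIC index = (MIC of A combined/MIC of A alone) + (MIC of B combined/MIC of B alone). An index ≤1 is read as synergistic and 1–2 as additive.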

DNA gyrase = DNA gyrase (Escherichia coli, UniProt P0AES4+P0AES6); experiment: Inhibition of Escherichia coli DNA gyrase holoenzyme assessed as reduction in pBR322 DNA supercoiling using pBR322 plasmid DNA as substrate incubated for 90 mins in presence of ATP by ethidium bromide staining based agarose gel electrophoresis analysis; type: protein-complex assay
DNA [27] = experiment: Binding affinity to Klebsiella pneumoniae DNA assessed as red shift in absorption spectra by UV-Vis spectroscopy; type: nucleic-acid assay; summary of the method: as §2
Escherichia coli [28] = experiment: Antibacterial activity against Escherichia coli assessed as bacterial growth inhibition in presence of cefathiamidine by CLSI protocol based two fold serial dilution method; type: functional; summary of the method: as §1
DNA [29] = experiment: Competitive binding affinity to Klebsiella pneumoniae DNA assessed as increase in DNA intercalation by measuring increase in absorbance at around 260 nm by UV spectroscopy; type: nucleic-acid assay; summary of the method: as §3
Klebsiella pneumoniae [30] = experiment: Synergistic antibacterial activity against Klebsiella pneumoniae assessed as fractional inhibitory concentration index in presence of cefathiamidine by CLSI protocol based two fold serial dilution method; type: functional
DNA [31] = experiment: Competitive binding affinity to Klebsiella pneumoniae DNA assessed as intercalating activity by measuring decrease in DNA-NR probe absorption spectra at wavelength of 530 nm by UV spectroscopy; type: nucleic-acid assay; summary of the method: as §3
Staphylococcus aureus [32] = experiment: Antibacterial activity against methicillin-resistant Staphylococcus aureus assessed as bacterial growth inhibition in presence of cefathiamidine by CLSI protocol based two fold serial dilution method; type: functional; summary of the method: as §4
Klebsiella pneumoniae [33] = experiment: Antibacterial activity against Klebsiella pneumoniae assessed as bacterial growth inhibition in presence of cefathiamidine by CLSI protocol based two fold serial dilution method; type: functional; summary of the method: as §1

CCn1cc(-c2csc(N)n2)c(=O)c2cc(F)c(N3CCN(Cc4ccc(Cl)cc4)CC3)cc21
MIC (Escherichia coli [1]): 32 µM (≈ 15.9 µg/mL) | IC50 [2]: 320 µM | MIC (Aspergillus fumigatus): 515 µM (≈ 256 µg/mL) | MIC (Enterococcus faecalis): 16 µM (≈ 7.97 µg/mL) | MIC (Candida parapsilosis): 16 µM (≈ 7.97 µg/mL) | MIC (Staphylococcus aureus [3]): 16 µM (≈ 7.97 µg/mL) | MIC (Candida albicans [4]): 64 µM (≈ 31.9 µg/mL) | MIC (Staphylococcus aureus [5]): 16 µM (≈ 7.97 µg/mL) | inhibition (Saccharomyces cerevisiae): 56.2% | MIC (Acinetobacter baumannii): 32 µM (≈ 15.9 µg/mL) | MIC (Staphylococcus aureus [6]): 64 µM (≈ 31.9 µg/mL) | MIC (Pseudomonas aeruginosa [7]): 32 µM (≈ 15.9 µg/mL) | MIC (Staphylococcus aureus [8]): 64 µM (≈ 31.9 µg/mL) | MIC (Pseudomonas aeruginosa [9]): 257 µM (≈ 128 µg/mL) | MIC (Klebsiella pneumoniae [10]): 129 µM (≈ 64.2 µg/mL) | MIC (Candida tropicalis): 32 µM (≈ 15.9 µg/mL) | MIC (Escherichia coli [11]): 32 µM (≈ 15.9 µg/mL) | MIC (Candida albicans [12]): 32 µM (≈ 15.9 µg/mL)

NC(=O)OC[C@H](O)[C@@H](O)[C@H](N)C(=O)N[C@H](C(=O)O)[C@H]1O[C@@H](n2cc(CO)c(=O)[nH]c2=O)[C@H](O)[C@@H]1O [POLYOXIN B]
IC50 [2]: 120 µM | inhibition (Saccharomyces cerevisiae): 81%

CCn1cc(-c2csc(N)n2)c(=O)c2cc(F)c(N3CCN(CC#N)CC3)cc21
MIC (Escherichia coli [1]): 10 µM (≈ 4.12 µg/mL) | IC50 [2]: 180 µM | K (DNA [13]): 1.43 10^4L/mol | MIC (Aspergillus fumigatus): 19 µM (≈ 7.84 µg/mL) | MIC (Enterococcus faecalis): 19 µM (≈ 7.84 µg/mL) | Activity (DNA [14]): Active | Activity (DNA [15]): Active | fractional inhibitory concentration index (FICI) (Staphylococcus aureus [16]): 1.12 | Activity (DNA [17]): inactive | Activity (Klebsiella pneumoniae [18]): Active | MIC (Candida parapsilosis): 19 µM (≈ 7.84 µg/mL) | fractional inhibitory concentration index (FICI) (Escherichia coli [19]): 0.73 | Activity (DNA [20]): Active | Activity (Klebsiella pneumoniae [21]): >2.5 log10CFU/ml | MIC (Staphylococcus aureus [3]): 19 µM (≈ 7.84 µg/mL) | Activity (Klebsiella pneumoniae [22]): Active | MIC (Candida albicans [4]): 10 µM (≈ 4.12 µg/mL) | viability at 72 h, 128 ug/ml [23]: 80.2% | MIC (Staphylococcus aureus [5]): 10 µM (≈ 4.12 µg/mL) | MIC (Staphylococcus aureus [24]): 10 µM | fold change (FC) (Klebsiella pneumoniae [25]): 2 | fractional inhibitory concentration index (FICI) (Staphylococcus aureus [26]): 0.61 | inhibition (Saccharomyces cerevisiae): 64.6% | IC50 (DNA gyrase): 16.7 µM | MIC (Acinetobacter baumannii): 19 µM (≈ 7.84 µg/mL) | Activity (DNA [27]): Active | MIC (Escherichia coli [28]): 10 µM | Activity (DNA [29]): Active | MIC (Staphylococcus aureus [6]): 10 µM (≈ 4.12 µg/mL) | fractional inhibitory concentration index (FICI) (Klebsiella pneumoniae [30]): 0.7 | MIC (Pseudomonas aeruginosa [7]): 19 µM (≈ 7.84 µg/mL) | MIC (Staphylococcus aureus [8]): 10 µM (≈ 4.12 µg/mL) | Activity (DNA [31]): Active | MIC (Pseudomonas aeruginosa [9]): 19 µM (≈ 7.84 µg/mL) | MIC (Staphylococcus aureus [32]): 2 µM | MIC (Klebsiella pneumoniae [10]): 5 µM (≈ 2.06 µg/mL) | MIC (Candida tropicalis): 39 µM (≈ 16.1 µg/mL) | MIC (Escherichia coli [11]): 39 µM (≈ 16.1 µg/mL) | MIC (Candida albicans [12]): 10 µM (≈ 4.12 µg/mL) | MIC (Klebsiella pneumoniae [33]): 1 µM
